Screens from PubChem.
Compounds with a hit are over-represented: about 1.2% of the library has one in this group of screens.
CAL PDZ FP-1: CAL PDZ peptide-binding inhibitors, primary screen, biochemical, fluorescence polarization, Cer-tagged CAL PDZ, HTS | AID 504414, 2011 | Golgi-associated PDZ and coiled-coil motif-containing protein (Homo sapiens), Q9HD26 | inhibition, % at 20 µM | purified CAL PDZ, TMR-peptide fluorescence polarization, 1 h | 0.02% of 330,000 active;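 active = highest replicate inhibition of at least 40%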;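 note: plate controls were DMSO neutral control wells for no effect and unlabeled competitor peptide control wells for full effect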
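material = purified tagged CAL PDZ domain construct (CerCALP) | buffer or medium = sodium phosphate/NaCl buffer pH 7.4 with TCEP, IgG, Thesit | reagent = TMR-labelled reporter peptide T*-PRC34 bound in PDZ groove | incubation = 1 h room-temperature incubation prior to read | measured by = fluorescence polarization (mP) | evaluation = percent inhibition from loss of millipolarization | control set = unlabelled peptide and DMSO controls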
ARNT-TACC3 inh: disruptors of ARNT/TACC3 protein interaction, primary screen, biochemical, AlphaScreen, single concentration; 0.66% of 390,000 active; Transforming acidic coiled-coil-containing protein 3 (Homo sapiens), Q9Y6A5; AlphaScreen His-ARNT PAS-B/GST-TACC3 binding, luminescence; TACC3 fragment carries E629A point mutation; AID 623870, 2012; inhibition, % at 9.99 µM;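 active = mean inhibition of replicates at least 50% and at least half of replicates each reaching 50%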;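 note: 0% = complete ARNT plus TACC3 wells and 100% = ARNT alone without TACC3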
CAL PDZ FP-2: untagged CAL PDZ binding inhibitors, primary screen, biochemical, fluorescence polarization, HTS. purified CAL PDZ, TMR-peptide fluorescence polarization, 1 h. Golgi-associated PDZ and coiled-coil motif-containing protein (Homo sapiens), Q9HD26. inhibition, % at 24.9 µM. 0.92% of 300,000 active;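 active = mean inhibition of at least 30% with at least half of replicates also reaching 30%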;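 note: 0% = DMSO neutral control and 100% = excess unlabeled competitor peptide PRC23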
Numbers without * were called inactive.

Screening Cc1noc(C)c1S(=O)(=O)Nc1ccc2c(c1)C(=O)N([C@@H](C)CO)C[C@H](C)[C@@H](CN(C)S(=O)(=O)c1ccccc1)OCCCC[C@@H](C)O2 returned ARNT-TACC3 inh -5.3.
`C[C@H]1CCCCO[C@H](CN(C)Cc2ccc(Cl)c(Cl)c2)[C@@H](C)CN([C@@H](C)CO)C(=O)c2cc(N(C)C)ccc2O1` gave ARNT-TACC3 inh 26.6.
`Cc1noc(C)c1NC(=O)NCC[C@@H]1CC[C@H](NC(=O)Nc2cccc(Cl)c2)[C@H](CO)O1` gave ARNT-TACC3 inh 2.2.
Screening COc1ccc(/C=C/C(=O)NCC(=O)N/N=C(/CCC(=O)O)c2ccccc2)cc1 returned CAL PDZ FP-1 -0.7, ARNT-TACC3 inh -11.0 and CAL PDZ FP-2 32.5*.
C[C@@H]1CN([C@H](C)CO)C(=O)CCCn2nncc2CO[C@@H]1CN(C)Cc1ccc(C(F)(F)F)cc1 was read as ARNT-TACC3 inh -3.5.
`O=C(N[C@@H]1CC[C@@H](CCNC(=O)C2CCCC2)O[C@H]1CO)c1ccccn1` gave ARNT-TACC3 inh 0.9.
Screening COc1cc2[nH]c(=S)nc(NCc3ccccc3)c2cc1OC returned CAL PDZ FP-1 0.1, ARNT-TACC3 inh 41.1 and CAL PDZ FP-2 -2.1.
For Nc1cc(=O)[nH]c(=O)n1Cc1ccccc1 the results were CAL PDZ FP-1 -0.9, ARNT-TACC3 inh -2.4 and CAL PDZ FP-2 -0.5.
Cc1onc(-c2ccccc2)c1C(=O)Nc1ccon1 was read as CAL PDZ FP-1 0.3, ARNT-TACC3 inh -2.2 and CAL PDZ FP-2 1.1.
Cc1cc(=O)nc2c3ccccc3n(C(C)C(=O)Nc3c(F)c(F)c(F)c(F)c3F)n12 (stereo not given) was read as CAL PDZ FP-1 5.7, ARNT-TACC3 inh -5.9 and CAL PDZ FP-2 81.7*.
For Oc1[nH]c2ccc(Br)cc2c1N=NC(=S)N1CCOCC1 the results were CAL PDZ FP-1 -1.0, ARNT-TACC3 inh 65.7* and CAL PDZ FP-2 -5.4.
For CSCCC(NC(N)=O)C(=O)NCc1ccccc1Cl (stereo not given) the results were ARNT-TACC3 inh -1.9 and CAL PDZ FP-2 38.2*.
`CCOC(=O)N1CCC(Nc2c(Nc3cccc(CC)c3)c(=O)c2=O)CC1` gave CAL PDZ FP-1 -0.9 and ARNT-TACC3 inh 14.3.
For O=C(Nc1ccc(F)cc1)N1C[C@@H]2[C@H](c3ccccc31)[C@@H](CO)N2C(=O)Cc1ccccn1 the results were ARNT-TACC3 inh 4.4.
For CC(=O)NC(c1cc(Cl)c2cccnc2c1O)C1CC1 (stereo not given) the results were CAL PDZ FP-1 -1.6, ARNT-TACC3 inh 68.7* and CAL PDZ FP-2 -5.6.
`O=S1(=O)[C@H]2C[C@@H]3C=C[C@@]2(CN1Cc1cccc(Cl)c1)O3` gave CAL PDZ FP-1 -0.4, ARNT-TACC3 inh -4.2 and CAL PDZ FP-2 -3.0.
For COc1ccc(CCNS(=O)(=O)c2ccc(-n3cnnn3)cc2)cc1OC the results were CAL PDZ FP-1 -0.9, ARNT-TACC3 inh -3.1 and CAL PDZ FP-2 active.
`CCCc1cc(CN2CCOCC2)c(O)c(CN2CCOCC2)c1O` gave CAL PDZ FP-1 -1.0, ARNT-TACC3 inh -5.2 and CAL PDZ FP-2 -0.4.
Screening COc1ccccc1C(CNC(=O)c1ccc(NS(=O)(=O)c2ccc(F)c(C)c2)cc1)N1CCCC1 (stereo not given) returned CAL PDZ FP-1 -2.8, ARNT-TACC3 inh -21.0 and CAL PDZ FP-2 0.8.
For CO[C@@H]1CN(C)C(=O)c2ccc(NS(=O)(=O)c3ccccc3)cc2OC[C@H](C)N(Cc2nccs2)C[C@H]1C the results were ARNT-TACC3 inh 0.4.
For C[C@H]1CN([C@@H](C)CO)S(=O)(=O)c2ccc(C#CC(C)(C)O)cc2O[C@@H]1CN(C)C(=O)CN(C)C the results were ARNT-TACC3 inh -3.4.
`O=C(Nc1nccs1)c1ccccn1` gave CAL PDZ FP-1 -3.3, ARNT-TACC3 inh 0.3 and CAL PDZ FP-2 -1.0.
Cc1ccccc1/C=N/NC(=O)Cn1cnc([N+](=O)[O-])n1 was read as CAL PDZ FP-1 0.0, ARNT-TACC3 inh 4.0 and CAL PDZ FP-2 -3.5.
For Cc1c(NC(=O)CN2C(=O)c3ccc([N+](=O)[O-])cc3C2=O)c(=O)n(-c2ccccc2)n1C the results were CAL PDZ FP-1 -0.7, ARNT-TACC3 inh 0.7 and CAL PDZ FP-2 55.4*.
`Cc1cccc(C(=O)Nc2ccc(C(=O)/C=C/c3ccncc3)cc2)c1` gave CAL PDZ FP-1 43.0*, ARNT-TACC3 inh 5.9 and CAL PDZ FP-2 -3.8.
CCCNC(=O)C[C@@H]1CC[C@@H]2[C@H](COc3ccc(NC(=O)C4CCCC4)cc3C(=O)N2C)O1 was read as ARNT-TACC3 inh 1.1.
CC(=O)c1ccccc1NC(=O)COC(=O)CN1C(=O)C2CCCCC2C1=O (stereo not given) was read as CAL PDZ FP-1 -0.7, ARNT-TACC3 inh 2.3 and CAL PDZ FP-2 40.0*.
For COc1cc(C(=O)N2CCN(S(=O)(=O)c3cccs3)CC2)cc(OC)c1C the results were CAL PDZ FP-1 -0.7, ARNT-TACC3 inh -2.1 and CAL PDZ FP-2 57.8*.
Screening CC(=O)N1[C@@H]2c3ccc(/C=C/c4ccccc4)c(=O)n3C[C@H]1[C@H](CO)[C@H]2C(=O)N(C)C returned ARNT-TACC3 inh -5.9.
Screening CC1CCN(C(=O)Cn2cc3c(n2)CCCC3)CC1 returned CAL PDZ FP-1 -1.0 and ARNT-TACC3 inh 46.8*.
For CC(C)NC(=O)NC(=O)COC(=O)c1ccccc1O the results were CAL PDZ FP-1 1.4, ARNT-TACC3 inh 2.3 and CAL PDZ FP-2 -3.8.
Screening O=C(NCc1ccccn1)c1cc(-c2ccccc2)on1 returned CAL PDZ FP-1 -2.9, ARNT-TACC3 inh -7.6 and CAL PDZ FP-2 -0.7.
For CC1CCCC(NC(=O)C2CCN(S(=O)(=O)c3cnc[nH]3)CC2)C1C (stereo not given) the results were CAL PDZ FP-1 -0.6, ARNT-TACC3 inh 1.4 and CAL PDZ FP-2 64.2*.
`CCOC(=O)C1(CCCc2ccccc2)CCN(Cc2cnn(C)c2)CC1` gave CAL PDZ FP-1 -0.2, ARNT-TACC3 inh -4.2 and CAL PDZ FP-2 75.1*.
For OC(CNCC1CCCO1)Cn1c2ccccc2c2ccccc21 (stereo not given) the results were CAL PDZ FP-1 -0.7, ARNT-TACC3 inh 3.3 and CAL PDZ FP-2 -48.7.
Screening CN1C(=O)c2cc(NC(=O)c3ccc(F)cc3)ccc2OC[C@H]2O[C@H](CC(=O)NCC3CC3)CC[C@H]21 returned ARNT-TACC3 inh -5.7.
For Cc1ccc(NC(=O)c2c(-c3ccccc3)noc2C)nc1 the results were CAL PDZ FP-1 -0.6, ARNT-TACC3 inh -10.7 and CAL PDZ FP-2 active.
For Cc1ccc(S(=O)(=O)Nc2ccc3c(c2)C(=O)N([C@@H](C)CO)C[C@H](C)[C@H](CN(C)C(=O)C2CCCCC2)OCCCC[C@@H](C)O3)cc1 the results were ARNT-TACC3 inh -4.1.
Screening CC(C)Oc1ccc(C(=O)OCC(=O)NC(=O)NC2CCCC2)cc1 returned CAL PDZ FP-1 -0.5, ARNT-TACC3 inh 3.6 and CAL PDZ FP-2 3.5.
For O=C(C[C@H]1CC[C@@H]2[C@H](COC[C@@H](O)CN2C(=O)Nc2ccc(Cl)c(Cl)c2)O1)NCc1ccccc1 the results were ARNT-TACC3 inh -0.7.
